Assay results of several laboratories.
Protocols differ between the studies behind these lines.

Compound | tested on | assay | system | conditions | quantity | value
COc1ccc(CNC[C@](O)(COCc2ccc(F)cc2)[C@@H]2CC[C@@H](C)C[C@H]2OCc2ccc(F)cc2)cc1 | MDA-MB-231 | cell growth or viability, MTT | – | 30 µM, 72 h | inhibition | 99.4%
C=CCO/N=c1\cc2n(-c3ccc(Cl)cc3)c3ccccc3nc-2cc1Nc1ccc(Cl)cc1 | Neisseria gonorrhoeae | microbial growth | ATCC49226 | – | MIC | 15 µM
CCc1c(C)c2ccc(OCC=Cc3ccccc3)c(C)c2oc1=O | MDA-MB-231 | cell growth or viability, MTT | – | 500 µg/mL | viability | 13%
CO/N=c1\cc2n(-c3ccc(Cl)cc3)c3ccccc3nc-2cc1Nc1ccc(Cl)cc1 | Neisseria gonorrhoeae | microbial growth | ATCC49226 | – | MIC | 0.94 µM
COc1ccc(COC[C@@](O)(CNCc2ccccc2)[C@@H]2CC[C@@H](C)C[C@H]2OCc2ccc(OC)cc2)cc1 | MDA-MB-231 | cell growth or viability, MTT | – | 10 µM, 72 h | inhibition | 99.5%
C[C@H](NC(=O)CO/N=c1\cc2n(-c3ccc(Cl)cc3)c3ccccc3nc-2cc1Nc1ccc(Cl)cc1)C(=O)OC(C)(C)C | Neisseria gonorrhoeae | microbial growth | ATCC49226 | – | MIC | 3.75 µM
C[C@@H]1CC[C@@H]([C@](O)(CNCc2cccc3ccccc23)COCc2ccccc2)[C@H](OCc2ccccc2)C1 | MDA-MB-231 | cell growth or viability, MTT | – | 10 µM, 72 h | inhibition | 96.8%
Cc1c(Cc2ccccc2)c(=O)oc2c(C)c(OCC(=O)NN=Cc3ccccc3)ccc12 | MDA-MB-231 | cell growth or viability, MTT | – | 125 µg/mL | viability | 8.96%
COC1=CC(=O)c2ccccc2C1=O | Lodderomyces parapsilosis | microbial growth, broth dilution | ATCC22019 | 24 h | MIC | 6.25 µg/mL
CCc1c(C)c2ccc(OCc3nnc(S)n3N)c(C)c2oc1=O | MDA-MB-231 | cell growth or viability, MTT | – | 62.5 µg/mL | viability | 69.4%
O=C(O)CO/N=c1\cc2n(-c3ccc(Cl)cc3)c3ccccc3nc-2cc1Nc1ccc(Cl)cc1 | Neisseria gonorrhoeae | microbial growth | ATCC49226 | – | MIC | 1.88 µM
Cc1c(Cc2ccccc2)c(=O)oc2c(C)c(OCC(=O)NN=Cc3ccc([N+](=O)[O-])cc3)ccc12 | MDA-MB-231 | cell growth or viability, MTT | – | 500 µg/mL | viability | 14.4%
O=C(CO/N=c1\cc2n(-c3ccc(Cl)cc3)c3ccccc3nc-2cc1Nc1ccc(Cl)cc1)NCc1ccc(C(F)(F)F)cc1 | Neisseria gonorrhoeae | microbial growth | ATCC49226 | – | MIC | 15 µM
C[C@@H]1CC[C@@H]([C@@](C)(O)Cn2cnc3ccccc32)[C@H](OCc2ccccc2)C1 | MDA-MB-231 | cell growth or viability, MTT | – | 30 µM, 72 h | inhibition | 80%
C[C@@H]1[C@H](O)[C@@H](C)/C=C/C=C/C=C/C=C/C=C/C=C/C=C/[C@H](O[C@@H]2O[C@H](C)[C@@H](O)[C@H](N)[C@@H]2O)C[C@@H]2O[C@](O)(C[C@@H](O)C[C@@H](O)[C@H](O)CC[C@@H](O)C[C@@H](O)CC(=O)O[C@H]1C)C[C@H](O)[C@H]2C(=O)O | Lodderomyces parapsilosis | microbial growth, broth dilution | ATCC22019 | 24 h | MIC | 2 µg/mL
